Data: ChEMBL document CHEMBL2331476, “A novel semisynthetic flavonoid 7-O-galloyltaxifolin upregulates heme oxygenase-1 in RAW264.7 cells via MAPK/Nrf2 pathway” (J Med Chem, 2013)
The source made the active and inactive calls. No cut-off for these calls is given here.

Assays:
[1] = molecular target: T1, Nuclear factor erythroid 2-related factor 2 (Mus musculus) (UniProt Q60795); assay: Activation of Nrf2 in mouse RAW264.7 cells assessed as cytosolic accumulation at 50 uM after 3 hrs by Western blotting analysis; assay type: cell-based
T1 sequence (whole entry): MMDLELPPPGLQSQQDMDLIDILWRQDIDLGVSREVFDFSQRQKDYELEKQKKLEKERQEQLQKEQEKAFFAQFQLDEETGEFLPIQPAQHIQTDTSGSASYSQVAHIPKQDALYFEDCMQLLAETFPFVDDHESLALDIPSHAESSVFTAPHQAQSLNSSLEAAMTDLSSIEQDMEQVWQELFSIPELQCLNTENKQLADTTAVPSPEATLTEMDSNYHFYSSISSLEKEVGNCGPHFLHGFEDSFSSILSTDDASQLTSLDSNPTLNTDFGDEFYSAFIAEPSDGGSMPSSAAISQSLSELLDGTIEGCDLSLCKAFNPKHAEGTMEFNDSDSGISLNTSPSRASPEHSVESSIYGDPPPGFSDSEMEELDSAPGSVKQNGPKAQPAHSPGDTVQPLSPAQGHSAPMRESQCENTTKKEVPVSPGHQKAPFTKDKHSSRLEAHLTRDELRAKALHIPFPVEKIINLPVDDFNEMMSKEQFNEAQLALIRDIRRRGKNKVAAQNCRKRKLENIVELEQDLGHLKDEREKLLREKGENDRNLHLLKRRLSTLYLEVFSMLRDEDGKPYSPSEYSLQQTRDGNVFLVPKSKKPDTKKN
In short: (§1)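 RAW264.7 cells (passage 5−25) seeded at 1 × 10⁵ cells/cm², switched to serum-free medium after 8 h, left overnight, then treated 3 h in serum-free medium; 0.1% DMSO vehicle control. Cells were swollen in hypotonic HEPES/NP-40 buffer for the cytosolic fraction and nuclei extracted in high-salt buffer. Blots loaded 30 μg/lane, Nrf2 densitometry normalized to actin, mean of three experiments.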

[2] = molecular target: T1, Nuclear factor erythroid 2-related factor 2 (Mus musculus); assay: Activation of Nrf2 in mouse RAW264.7 cells assessed as nuclear accumulation at 50 uM after 3 hrs by Western blotting analysis; assay type: cell-based; in short: as §1
[3] = molecular target: T1, Nuclear factor erythroid 2-related factor 2 (Mus musculus); assay: Activation of Nrf2 in mouse RAW264.7 cells assessed as upregulation of HO1 protein expression at 50 uM after 6 hrs by Western blotting analysis; assay type: cell-based
In short: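 HO-1 protein in whole-cell lysates (20 μg/lane) of serum-starved RAW264.7 cells after 6 h at 10-50 μM or 50 μM for 1-6 h in serum-free medium, 0.1% DMSO control. Chemiluminescent Western blot; HO-1 densitometry normalized to actin, mean of three experiments.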

[4] = molecular target: T1, Nuclear factor erythroid 2-related factor 2 (Mus musculus); assay: Activation of Nrf2 in mouse RAW264.7 cells assessed as upregulation of Hmox1 gene expression at 50 uM after 6 hrs by real-time PCR analysis relative to GAPDH mRNA expression; assay type: cell-based
In short: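 Serum-starved RAW264.7 cells were exposed for 6 h in serum-free medium against a 0.1% DMSO control. Total RNA (2 μg) was reverse-transcribed, then TaqMan qPCR run for Hmox1 and Gapdh over 40 cycles. Crossing points were taken by second-derivative maximum, and fold change calculated by the 2^−ΔΔCT method normalized to Gapdh. Mean ± SD of three experiments.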

RAW264.7 [5] = assay: Cytotoxicity against mouse RAW264.7 cells assessed as decreased cell viability at 50 uM after 6 hrs by MTT assay; assay type: cell-based; conditions: raw264.7, 6 h
In short: (§2)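 Serum-starved RAW264.7 cells exposed 6 h at 10 or 50 μM; 0.1% DMSO control (100% viability), 1.5% Triton X-100 positive control. Cells washed and incubated 2 h at 37 °C with 0.5 mg/mL MTT in serum-free medium. Formazan dissolved in DMSO, A540 read, viability relative to DMSO-treated cells.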

RAW264.7 [6] = assay: Cytotoxicity against mouse RAW264.7 cells assessed as decreased cell viability at 10 uM after 6 hrs by MTT assay; assay type: cell-based; conditions: raw264.7, 6 h; in short: as §2
RAW264.7 [7] = assay: Drug uptake in mouse RAW264.7 cells measured per 10^6 cells at 50 uM after 3 hrs; assay type: ADME, cell-based; conditions: raw264.7, 3 h
In short: (§3)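 Cells given 50 μM for up to 6 h, then scraped, washed twice in PBS and sonicated in methanol with 5% acetic acid. Supernatant analysed by UPLC on a phenyl column (water/1% acetic acid/methanol to methanol gradient, 35 °C) with negative ESI-QqTOF MS. Contents expressed as nmol per 10⁶ cells.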

[8] = molecular target: MAP kinase p38 (Homo sapiens) (UniProt O15264+Q15759+Q16539+P53778); assay: Activation of p38MAPK in mouse RAW264.7 cells assessed as phosphorylation at Thr180/Tyr182 at 5 uM after 30 mins by Western blotting analysis; assay type: cell-based
In short: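 Serum-starved RAW264.7 cells were treated 30 min with 5 μM anisomycin in serum-free medium. Whole-cell lysate was made in Tris/NaCl/SDS/NP-40/Triton buffer with phosphatase and protease inhibitors, pH 7.4, and 35 μg/lane run on 10% SDS-PAGE. Blots were probed for p38 dually phosphorylated at Thr180/Tyr182 versus total p38, with chemiluminescent detection.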

[9] = molecular target: T1, Nuclear factor erythroid 2-related factor 2 (Mus musculus); assay: Activation of Nrf2 in mouse RAW264.7 cells assessed as upregulation of Hmox1 gene expression at 10 to 50 uM after 6 hrs by real-time PCR analysis relative to GAPDH mRNA expression; assay type: cell-based
In short: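 RAW264.7 cells treated 6 h in serum-free medium, 0.1% DMSO control. Total RNA (2 μg) reverse transcribed; TaqMan qPCR for Hmox1 and Gapdh, 40 cycles. Relative expression by 2^−ΔΔCT, normalized to Gapdh; mean ± SD of three experiments.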

RAW264.7 [10] = assay: Stability in mouse RAW264.7 cells assessed as gallic acid level at 50 uM after 6 hrs by HPLC/MS analysis; assay type: ADME, cell-based; conditions: raw264.7, 6 h
RAW264.7 [11] = assay: Drug uptake in mouse RAW264.7 cells measured per 10^6 cells at 50 uM after 6 hrs; assay type: ADME, cell-based; conditions: raw264.7, 6 h; in short: as §3
RAW264.7 [12] = assay: Drug uptake in mouse RAW264.7 cells at 50 uM after 10 mins; assay type: ADME, cell-based; conditions: raw264.7, 10 min; in short: as §3

Structure (SMILES) | fold change (FC) [3] | Activity (RAW264.7 [5]) | Activity (RAW264.7 [6]) | Activity [9] | also measured
O=c1c(O)c(-c2ccc(O)c(O)c2)oc2cc(O)cc(O)c12 [QUERCETIN] | 1.9 | Non-toxic | Non-toxic |  | Activity [1]: Active; Activity [2]: Active; fold change (FC) [4]: 4.3
O=C(O)c1cc(O)c(O)c(O)c1 [GALLIC ACID] | 1.5 | 76% |  |  | fold change (FC) [4]: 1.5
O=C(Oc1cc(O)c2c(=O)c(O)c(-c3ccc(O)c(O)c3)oc2c1)c1cc(O)c(O)c(O)c1 |  |  |  |  | Drug uptake (RAW264.7 [7]): 8.08 nmol
COc1ccc(C[C@H]2NC[C@H](O)[C@H]2OC(C)=O)cc1 |  |  |  |  | Activity [8]: Active
O=C(Oc1c(-c2ccc(O)c(O)c2)oc2cc(O)cc(O)c2c1=O)c1cc(O)c(O)c(O)c1 | 0.9 | 79% |  | inactive | Stability (RAW264.7 [10]): Stable; Drug uptake (RAW264.7 [11]): 1.8 nmol; Drug uptake (RAW264.7 [7]): 1.75 nmol; Drug uptake (RAW264.7 [12]): 85%
O=c1c(O[C@@H]2O[C@H](CO)[C@@H](O)[C@H](O)[C@H]2O)c(-c2ccc(O)c(O)c2)oc2cc(O)cc(O)c12 [ISOQUERCETIN] | 1 | Non-toxic | Non-toxic | inactive | 
O=C1c2c(O)cc(O)cc2O[C@H](c2ccc(O)c(O)c2)[C@H]1O [(+)-TAXIFOLIN] | 1 | Non-toxic | Non-toxic | inactive | 
